# From PubChem
# IDE cell activ: IDE (human) activation, cell-based; HEK cells, FAbeta-B cleavage, fluorescence polarization; 0% vehicle, 100% cell-free pure enzyme wells; activation, % at 5.96 µM; P14735; AID 493087; 0.073% of 340,000 active;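 active = activation above the mean of all tested compounds plus 3 SD, set per screening campaign, cut at about 17% in these data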
# CSN inh: inhibitors of human CSN-mediated cullin deneddylation. inhibition, % at 12.5 µM. AID 651999. Purified CSN, SCF-Nedd8-OG deneddylation, fluorescence polarization. Q92905. 0.38% of 360,000 active;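 active = pattern-corrected inhibition above about 35%, with an unprinted fluorescence ratio check between 0.5 and 1.5, limit read from the data, passing the limit was not always enough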;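 also: 0% = enzyme with substrate and 100% = substrate without enzyme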
#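 Test system: purified human Csn5 enzyme expressed in HEK293T cells. Amount: 0.24 nM enzyme. Reagent: SCFSkp2-Nedd8OG substrate at 10 nM final. Schedule: 90 min incubation of compound, enzyme and substrate at room temperature. Detection: fluorescence polarization. Read-out: % inhibition of substrate cleavage by Csn5.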
# HNF4A DNA FP: change in binding of human HNF4 alpha to DNA. HNF4a-FITC DNA binding, fluorescence polarization, 1 h. activity change, % at 10 µM. 0.3% of 360,000 active. AID 1224865; in the data active = activity change above about 30%, passing the limit was not always enough
# TPT1 inh: blocks Candida albicans tRNA 2'-phosphotransferase; recombinant caTPT1, FP RNA substrate dephosphorylation; inhibition, % at 5 µM; 0.81% of 300,000 active; AID 1962;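 active = inhibition above the mean of all tested compounds plus 3 SD, set per screening campaign, cut at about 24% in these data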;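 also: plate controls were DMSO alone for no effect and ferristatin control at 100 nM for full effect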
# Rpn11 inh: blocks the human proteasome subunit Rpn11. human 26S proteasome, Ub4-pepOG fluorescence polarization; 20S core pre-blocked with epoxomicin. inhibition, % at 20 µM. 0.59% of 360,000 active. O00487. AID 588493;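 active = inhibition at 20 µM, scaled to each plate's controls, above about 33%, limit read from the data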
# IDE inh: inhibits human insulin-degrading enzyme in HEK cells. FAbetaB cleavage, fluorescence polarization. inhibition, % at 5.59 µM. 0.41% of 320,000 active. AID 434962;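 active = percent inhibition above the average of all tested compounds plus 3 SD, set per screening campaign, cut at about 16% in these data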;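 also: IDE supplied by intact live HEK cells; FP after avidin binding of uncleaved biotin substrate so inhibition keeps polarization high; 0% = DMSO wells and 100% = 60 µM reference IDE inhibitor Ii1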
# Rpn11 inh conf: confirmation of human proteasome Rpn11 inhibitors; purified human 26S proteasome, Ub4-pepOG fluorescence polarization; proteasome pretreated with epoxomicin; inhibition, % at 20 µM; 29% of 1,900 active; shares compounds with Rpn11 inh
# MMP-2 inh: MMP-2 (human) inhibition counter-screen; 4% of 1,900 active; recombinant MMP-2, FRET peptide cleavage fluorescence; AID 602330; inhibition, % at 20 µM; shares compounds with Rpn11 inh;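 also: human MMP-2 activated beforehand with APMA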
# Thrombin FP: thrombin (bovine) inhibition counter-screen; inhibition, % at 20 µM; shares compounds with Rpn11 inh; bovine thrombin cleavage of Ub4-pepOG, fluorescence polarization; 13% of 1,900 active;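 active = mean inhibition at least 40% at 20 µM, or signal 3 deviations below plate average, so some actives read negative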;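 also: plate controls were thrombin with DMSO for no effect and buffer wells lacking thrombin for full effect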
# Target sequence (P00735 whole entry, looked up): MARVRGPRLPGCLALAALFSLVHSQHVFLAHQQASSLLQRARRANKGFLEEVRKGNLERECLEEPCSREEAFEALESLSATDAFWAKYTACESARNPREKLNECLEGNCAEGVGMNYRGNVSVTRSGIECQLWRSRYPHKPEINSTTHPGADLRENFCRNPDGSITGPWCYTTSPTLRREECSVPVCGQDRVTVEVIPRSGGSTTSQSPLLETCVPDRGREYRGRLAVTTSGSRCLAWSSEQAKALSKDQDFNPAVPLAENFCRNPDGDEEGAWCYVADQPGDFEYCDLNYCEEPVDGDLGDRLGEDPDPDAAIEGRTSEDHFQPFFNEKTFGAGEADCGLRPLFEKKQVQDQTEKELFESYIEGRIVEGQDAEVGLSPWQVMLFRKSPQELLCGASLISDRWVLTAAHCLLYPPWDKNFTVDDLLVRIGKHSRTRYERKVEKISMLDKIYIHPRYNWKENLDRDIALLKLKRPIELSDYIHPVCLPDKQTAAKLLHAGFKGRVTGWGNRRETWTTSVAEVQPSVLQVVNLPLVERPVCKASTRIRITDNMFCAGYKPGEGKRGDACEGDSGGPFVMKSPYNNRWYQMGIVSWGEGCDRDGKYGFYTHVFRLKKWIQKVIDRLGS
# Active calls of the source: *; nt = not tested or not shown; + = active, no number. This is a sample that favours compounds with a hit; in the whole collection about 1.7% have one here. Rule as the data show it, unless noted: active = inhibition above about 40%; inactive = the rest.
SMILES,IDE cell activ,CSN inh,HNF4A DNA FP,TPT1 inh,Rpn11 inh,IDE inh,Rpn11 inh conf,MMP-2 inh,Thrombin FP
O=C(O)c1ccc(/C=C/c2nc3sc4c(c3c(=O)[nH]2)CCC4)cc1,-9.7,6.8,2.5,1.7,73.2*,6.8,90.8*,-57.1,40.0*
Cc1ccnc2c1ccc1c(C)ccnc12,-1.5,-2.2,1.4,nt,46.0*,1.9,34.0,5.9,-0.7
C[C@@H]1O[C@H](C2CCCCC2)Cc2[nH][nH]c(=O)c21,nt,-8.0,1.0,nt,nt,nt,nt,nt,nt
CCn1c(O)c(/C=N/N=C2CCCC2)c2ccc(C3=NNC(=O)CC3)cc21,1.0,7.6,4.2,12.4,39.9*,-2.3,34.6,-48.7,6.4
O=C(c1ccco1)N1CC2(CC(c3ccc(Cl)cc3)=NO2)CN1Cc1ccc(Br)cc1 (stereo not given),nt,-1.7,1.9,nt,3.1,nt,nt,nt,nt
COc1ccccc1-c1csc(C(NC(C)=O)c2ccccc2)n1 (stereo not given),nt,4.3,-3.3,nt,-0.1,nt,nt,nt,nt
O=C(CN1CCCCC1)Nc1ccc(N2CCCCCC2)cc1,5.5,-3.0,71.7*,0.1,87.6*,-2.9,-5.3,-34.9,-4.6
CCCCNC(=O)COC(=O)c1c2c(nc3ccccc13)/C(=C/c1cccs1)CC2,-2.1,6.9,21.7,21.1,41.4*,2.6,5.3,-57.7,-0.7
Cc1ccc(-n2c(O)c(/C=C3/C(c4ccccc4)=Nc4ccccc43)c(=O)[nH]c2=O)cc1,4.0,-11.3,4.2,5.9,24.8,3.0,nt,nt,nt
COc1ccc(/C=C/C(=O)c2ccc(C(=O)/C=C/c3ccc(OC)c(OC)c3)cc2)cc1OC,2.9,24.2,12.6,nt,55.8*,nt,36.1,-20.4,1.9
COc1cc(NC(=O)c2cccnc2)ccc1-c1cc2ccccc2oc1=O,nt,nt,nt,-3.9,nt,8.5,nt,nt,nt
O=S(=O)(c1ccc2nc(-c3ccccc3)[nH]c2c1)N1CCN(c2cccc(Cl)c2)CC1,-1.4,2.2,3.7,-1.8,9.6,-5.9,nt,nt,nt
Cc1nc(N)sc1-c1csc(Nc2ccc(S(N)(=O)=O)cc2)n1,-9.5,9.5,10.4,nt,41.4*,nt,23.7,21.5,-3.5
CNS(=O)(=O)c1ccc2nc(NC(=O)/C=C/c3ccco3)sc2c1,1.2,56.1*,16.0,8.3,56.6*,4.8,4.0,-25.2,1.8
CCCCCCCCCCOC(=O)Cn1c(COc2cccc(C)c2)[n+](C)c2ccccc21,15.5,2.7,3.5,3.6,40.4*,-10.5,8.7,-3.0,-32.6
CCOc1nc(N=C(N)N)nc2c(C)cccc12,-1.7,9.9,15.9,-1.0,84.2*,-1.2,23.6,-78.3,-1.5
COc1ccc(F)cc1-c1cc(NC(C)=O)c2ncc(-c3cccc(C(F)(F)F)c3)n2c1,nt,-1.4,-0.2,nt,3.7,nt,nt,nt,nt
CCN1C(=S)SC(=O)C1=C1C=C(C)OC(C)=C1,-3.7,-17.8,-14.9,3.7,nt,1.2,nt,nt,nt
CCCCN1C(=O)C(CC(=O)NCCc2ccccn2)CC(C(=O)N2CCOCC2)=C1C (stereo not given),nt,-2.5,2.8,nt,6.4,nt,nt,nt,nt
COc1cc(S(=O)(=O)N2CCN(Cc3ccc4c(c3)OCO4)CC2)ccc1NC(C)=O,nt,9.6,8.0,nt,64.7*,6.5,4.2,-11.2,-7.3
Cc1nonc1NC(=O)Nc1cccnc1,2.3,2.7,-2.1,-3.5,+,1.8,0.7,-8.5,-13.6
CCc1ccc(OCC(=O)NNC(=O)CSc2ncnc3sc(C)c(C)c23)cc1,-5.1,17.6,-10.4,-1.5,60.2*,-4.1,-11.6,-30.7,-23.5
COc1ccc(CCNC(=O)C(C)SCc2ccccc2)cc1 (stereo not given),2.2,-0.6,0.2,-2.6,-4.2,0.9,nt,nt,nt
CCOC(=O)c1[nH]c2ccccc2c1NC(=O)Nc1ccc(OC)cc1,3.5,0.1,2.9,-2.7,136.8*,-2.8,-16.6,-39.5,-12.3
Cn1c(=O)n(C)c2cc(/C=C(/C#N)C(=O)NCc3ccco3)ccc21,-0.4,-3.4,-3.4,0.6,-6.3,1.3,nt,nt,nt
SMILES,IDE cell activ,CSN inh,HNF4A DNA FP,TPT1 inh,Rpn11 inh,IDE inh,Rpn11 inh conf,MMP-2 inh,Thrombin FP
O=C(COc1ccc2c3c(c(=O)oc2c1)CCC3)Nc1ccc(CCO)cc1,1.6,14.1,-0.1,1.1,45.4*,-3.9,17.8,-37.7,11.3
CC(C)N(c1ccccc1)c1ccc(NC(=O)[C@@H]2O[C@H](CO)[C@@H](O)[C@H]2O)cc1,nt,1.6,1.9,nt,-8.6,nt,nt,nt,nt
C=CC1=C(C(=O)O)N2C(=O)C(NC(=O)Cc3ccccc3)C2SC1 (stereo not given),1.5,54.3*,-56.0,2.8,137.5*,-1.7,34.3,31.3,-19.8
Cc1ccc(-c2nnn3c2nc(NCCc2ccc(S(N)(=O)=O)cc2)c2ccccc23)cc1,-2.4,36.2*,9.2,1.6,56.9*,3.3,46.4*,-137.0,-8.5
O=C(NCCc1ccccc1)c1cc(S(=O)(=O)N2CCOCC2)ccc1F,6.7,3.3,1.1,4.4,4.6,-7.6,nt,nt,nt
C=CCNC(=O)c1ccc(Cn2c(=S)[nH]c3cc4c(cc3c2=O)OCO4)cc1,-4.6,55.9*,16.1,6.5,148.1*,3.8,154.1*,40.6*,-17.7
CC(=O)N(c1ccccc1C)C1CCCC1,-2.0,2.2,-1.3,0.5,2.1,-1.4,nt,nt,nt
C#CCOCCOCCOCCNc1nc(N2CCN(C(=O)CCCCCCCCCCNC(=O)Cn3cc(C[C@@H](C)O)nn3)CC2)nc(N2CCN(C(=O)CCCCCCCCCCNC(=O)[C@H](CCCCN)n3cc(CCCC(=O)O)nn3)CC2)n1,3.2,5.2,3.5,3.7,-1.5,7.0,nt,nt,nt
Cc1cccc(N2CCN(C(=O)c3ccc4c(c3)OCCO4)CC2)c1C,-0.7,3.6,-2.5,1.5,-9.0,2.2,nt,nt,nt
OC(c1ccc(F)cc1)c1nc(-c2ccoc2)cs1 (stereo not given),nt,0.9,2.2,nt,0.0,nt,nt,nt,nt
CCOc1c(OC(C)=O)ccc(/C=C/c2ccc3cccc(OC(C)=O)c3n2)c1[N+](=O)[O-],6.8,3.5,-0.9,-1.3,1.8,-6.3,nt,nt,nt
Clc1ccc(Nc2nc3ccccc3n3nnnc23)cc1,-1.0,3.4,3.6,-4.4,43.7*,6.7,11.2,-22.8,-2.6
Cc1sc2ncnc(SCC(=O)NCC(C)C)c2c1C,6.5,1.4,0.4,-3.3,-1.7,-4.8,nt,nt,nt
CCOc1ccccc1/C=N/NC(=O)c1c(C)nc2ccc(Br)cn12,-1.8,-2.8,1.7,-0.9,-7.3,9.3,nt,nt,nt
COc1ccc(-c2ccc(C(=O)Nc3cc(OC)c(OC)c(OC)c3)c3occc23)c(C)c1,nt,-4.4,-0.2,nt,3.0,nt,nt,nt,nt
CCCN1CCN(C(=O)C2CCN(S(=O)(=O)c3ccc4c(c3)NC(=O)C(C)S4)CC2)CC1 (stereo not given),3.6,15.2,24.4,9.1,40.4*,2.0,27.6,-1.3,14.8
